pIC50: −log10 of the molar value.
Key:
[1] = biological target: T1, Protein farnesyltransferase (Homo sapiens, UniProt P49354+P49356); assay: In vitro inhibition of farnesyl-protein transferase; type: protein-complex assay
In short: (§1)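 Recombinant human FPTase; substrate recombinant human wild-type H-Ras with [1-(n)-3H]farnesylpyrophosphate (555 GBq/mmol). Enzyme activity is the [3H]farnesyl transferred to Ras, measured by filter binding. IC50 is the concentration giving 50% inhibition of specific activity, fitted by non-linear regression to a dose–response curve.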

[2] = biological target: T2, Geranylgeranyl transferase type I (Homo sapiens, UniProt P49354+P53609); assay: In vitro inhibition of geranylgeranyl-protein transferase type-I; type: protein-complex assay
In short: (§2)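 Recombinant human GGPTase-I; substrate recombinant human H-Ras CVLL with [1-(n)-3H]geranylgeranylpyrophosphate (615 GBq/mmol). Activity is the [3H]geranylgeranyl transferred to Ras, measured by filter binding. IC50 is the concentration inhibiting specific activity by 50%, derived by non-linear regression fit to a dose–response curve.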

[3] = In vitro inhibition of geranylgeranyl-protein transferase type-II; design: species or system Homo sapiens
[4] = biological target: T3, Protein farnesyl/geranylgeranyl transferase (Homo sapiens) (UniProt P49354+P49356+P53609); assay: Ratio of human Farnesyltransferase to human Geranylgeranyl transferase type I activity as IC50; 900:500; type: protein-complex assay
[5] = biological target: T3, Protein farnesyl/geranylgeranyl transferase (Homo sapiens); assay: Ratio of human Farnesyltransferase to human Geranylgeranyl transferase type I activity as IC50; 166:252; type: protein-complex assay
[6] = biological target: T1, Protein farnesyltransferase; assay: In vitro inhibition of Farnesyltransferase; type: protein-complex assay; in short: as §1
[7] = biological target: T2, Geranylgeranyl transferase type I; assay: In vitro inhibition of Geranylgeranyl transferase type I; type: protein-complex assay; in short: as §2

Row | Compound | pIC50 [1] | pIC50 [2] | also measured
1 | CC(C)CCCC(C)CCCC(C)CCCC1=CCC(C(=O)O)C(C(=O)O)C1 (configuration not stated) | < 3.00 | < 3.00 | 
2 | CC(C)=CCCC1=CCC(C(=O)O)C(C(=O)O)C1 (configuration not stated) | < 3.00 | 3.05 | 
3 | CCCCCCCCCCCC(=O)OC(=O)CCCCCCCCCCC [DODECANOIC ANHYDRIDE] | 3.07 | 3.64 | 
4 | CCCCCCCCCCCCCC/C(C(=O)O)=C(\C)C(=O)O [CHAETOMELLIC ACID A] |  | 4.04 | pIC50 [3]: 4.47
5 | COC(=O)C1CC=C(CCC=C(C)C)CC1C(=O)OC (configuration not stated) |  |  | Ratio [4]: 1.8
6 | CC(C)=CCC/C(C)=C/C=C1\CCC(C(=O)O)C(C(=O)O)C1 (configuration not stated) | < 3.00 | 3.38 | 
7 | CC(C)=CCCC1=CCC2C(=O)OC(=O)C2C1 (configuration not stated) | 3.35 | 4.40 | 
8 | CCCCCCCCCCCCC(C(=O)O)C(C(=O)O)C(=O)O (configuration not stated) |  |  | Ratio [5]: 0.66
9 | C=C1CC(=O)OC1=O [ITACONIC ANHYDRIDE] | < 3.00 | < 3.00 | 
10 | CC(C)=CCC/C(C)=C/CCC1=CCC2C(=O)OC(=O)C2C1 (configuration not stated) [listing 1 of 2 here] | 3.72 | 3.87 | 
11 | CC(C)=CCC/C(C)=C/CCC1=CCC2C(=O)OC(=O)C2C1 (configuration not stated) [listing 2 of 2 here] |  |  | pIC50 [6]: 5.05; pIC50 [7]: 3.30

Continued, in another order:

Row | pIC50 [1] | pIC50 [2] | Compound | also measured
12 | 3.40 | < 3.00 | CCCCCCCCC/C=C/CC(CC(=O)O)C(=O)O (configuration not stated) | 
13 | < 3.00 | 4.68 | CC(C)CCCC(C)CCCC(C)CCCC1=CCC2C(=O)OC(=O)C2C1 (configuration not stated) | 
14 |  | < 3.00 | COC(=O)C1CC=C(CCCC(C)CCCC(C)CCCC(C)C)CC1C(=O)OC (configuration not stated) | 
15 | < 3.00 | 3.40 | CCCCCCCCC/C=C/CC1CC(=O)OC1=O (configuration not stated) | 

Reference: ChEMBL document CHEMBL1135562, “Cyclic acid anhydrides as a new class of potent, selective and non-peptidic inhibitors of geranylgeranyl transferase” (Bioorg Med Chem Lett, 2002)
